Results reported in ChEMBL document CHEMBL4673261, “Saturated Hydroxy Fatty Acids Exhibit a Cell Growth Inhibitory Activity and Suppress the Cytokine-Induced β-Cell Apoptosis” (J Med Chem, 2020).
pIC50: −log10 of the molar value. Active and inactive are the calls of the source. The rule behind the calls is not given here.

Assays:
[1] = test system: U-87 MG; assay: Antiproliferative activity against human U-87 MG cells assessed as reduction in cell growth after 72 hrs by MTT assay; type: functional, cell-based; settings: U-87MG ATCC
Procedure, shortened: (§1)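 Cells were switched after 24 h to medium containing compound, diluted from a 10 mM DMSO stock to a final 0.5% DMSO, with vehicle controls. Exposure was 72 h, then MTT (0.25 mg/mL final) for 3 h. Formazan was dissolved in DMSO and read at 570 nm minus 690 nm background. Triplicate wells were normalised to DMSO as 100%. IC50 came from dose-response curves over at least six experiments.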

[2] = test system: Caco-2; assay: Antiproliferative activity against human Caco2 cells assessed as reduction in cell growth after 72 hrs by MTT assay; type: functional, cell-based; settings: Caco-2, 72 h; procedure, shortened: as §1
[3] = test system: A549; assay: Antiproliferative activity against human A549 cells assessed as reduction in cell growth after 72 hrs by MTT assay; type: functional, cell-based; settings: A549, 72 h; procedure, shortened: as §1
[4] = Toxicity in […] assessed as induction of apoptotic cell death at 1 to 10 uM measured after 1 hr by TUNEL assay; type: cell-based; settings: ins1, 10 µM; dose 1-10 µM
Procedure, shortened: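 INS-1 cells (RPMI, 10% FCS, 10 mM HEPES, 1 mM pyruvate, 37 °C, 5% CO2) were grown to ~70% confluency. They were pretreated 1 h with 1 or 10 μM (final DMSO 0.10%), then given vehicle or IL-1β 20 ng/mL + IFNγ 200 ng/mL for 16 h. Cells were cytospun, PFA-fixed, permeabilised, TUNEL-stained and DAPI-counterstained. Result was % TUNEL-positive nuclei from ≥3 fields per slide, 3–5 independent experiments, mean ± SEM.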

[5] = test system: A549; assay: Induction of apoptosis in human A549 cells assessed as increase in activated caspase-3 at 50 uM measured after 72 hrs by DAPI and immunostaining based assay; type: functional, cell-based
Procedure, shortened: (§2)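 A549 cells (DMEM, 4.5 g/L glucose, 10% heat-inactivated FBS) were grown on poly-L-lysine-coated coverslips and exposed to 50 μM or DMSO vehicle for 72 h. They were fixed in 4% PFA and blocked with 5% FBS/0.1% Triton X-100. Staining was rabbit anti-phospho-histone H3 or anti-cleaved caspase-3 overnight at 4 °C, then Alexa488 secondary and DAPI. Read-out was % positive nuclei over DAPI, n = 8 fields.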

[6] = test system: A549; assay: Cell cycle arrest in human A549 cells assessed as reduction in histone H3 phosphorylation at 50 uM measured after 72 hrs by DAPI and immunostaining based assay; type: functional; procedure, shortened: as §2
[7] = (§3) Protection against IL1beta/IFNgamma-induced cell death in […] cells assessed as reduction in cell death at 1 uM preincubated for 1 hr followed by IL1beta/IFNgamma addition and measured after 16 hrs by TUNEL assay relative to control; type: functional; design: scale not given: the % may be the effect or the level left; settings: time 17 hrs
Procedure, shortened: (§4)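 INS-1 insulinoma cells grown in RPMI (10% fetal calf serum, 2 mM glutamine, 10 mM HEPES, 1 mM pyruvate) at 37 °C, 5% CO2 to ~70% confluency. Pretreated 1 h with the hydroxy fatty acid in DMSO (final 0.10%), then IL-1β 20 ng/mL + IFNγ 200 ng/mL for 16 h. Cells were cytospun, PFA-fixed and permeabilised, then TUNEL/DAPI stained. Apoptotic cells counted as % of total, ≥3 fields per slide, 3–5 independent experiments.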

[8] = (§5) Protection against IL1beta/IFNgamma-induced cell death in […] cells assessed as reduction in cell death at 10 uM preincubated for 1 hr followed by IL1beta/IFNgamma addition and measured after 16 hrs by TUNEL assay relative to control; type: functional; design: scale not given: the % may be the effect or the level left; settings: time 17 hrs; procedure, shortened: as §4
[9] = test system: SF-268; assay: Antiproliferative activity against human SF-268 cells assessed as reduction in cell growth after 72 hrs by MTT assay; type: functional, cell-based; settings: SF-268, 72 h; procedure, shortened: as §1
[10] = test system: INS1; assay: as §3; type: functional; settings: Rattus norvegicus, time 17.0 hrs; procedure, shortened: as §4
[11] = test system: INS1; assay: as §5; type: functional; settings: Rattus norvegicus, time 17.0 hrs; procedure, shortened: as §4
[12] = biological target: Signal transducer and activator of transcription 3 (Homo sapiens) (UniProt P40763); assay: Down regulation of STAT3 phosphorylation in human A549 cells at 50 uM by Western blot analysis; type: cell-based
Procedure, shortened: (§6)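 Treated and untreated A549 cells were lysed in RIPA and spun at 17,000g for 15 min at 4 °C. 35 μg protein was run on SDS-PAGE and transferred to nitrocellulose, then blocked with 5% BSA in TBS-0.1% Tween 20. Probes were anti-phospho-STAT3 (1:1000), anti-STAT3 (1:1000) and anti-β-actin (1:20,000) overnight at 4 °C, then secondary for 1.30 h. Relative protein expression was quantified.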

[13] = test system: A549; assay: Reduction in total STAT3 expression in human A549 cells at 50 uM by Western blot analysis; type: functional, cell-based; procedure, shortened: as §6
[14] = test system: A549; assay: Reduction in STAT3 mRNA level in human A549 cells at 50 uM by RT-qPCR analysis; type: functional, cell-based
Procedure, shortened: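 STAT3 mRNA in DMSO- versus compound-treated A549 cells was measured by quantitative real-time RT-PCR, normalised to β-actin mRNA.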

[15] = test system: SF-268; assay: Antiproliferative activity against human SF-268 cells assessed as reduction in cell growth at 10 to 100 uM after 72 hrs by MTT assay; type: functional, cell-based; settings: dose 10-100 µM; procedure, shortened: as §1
[16] = test system: Caco-2; assay: Antiproliferative activity against human Caco2 cells assessed as reduction in cell growth at 10 to 100 uM after 72 hrs by MTT assay; type: functional, cell-based; settings: dose 10-100 µM; procedure, shortened: as §1
[17] = test system: A549; assay: Antiproliferative activity against human A549 cells assessed as reduction in cell growth at 10 to 100 uM after 72 hrs by MTT assay; type: functional, cell-based; settings: dose 10-100 µM; procedure, shortened: as §1

Sequence of Signal transducer and activator of transcription 3 (Homo sapiens) (P40763 whole entry): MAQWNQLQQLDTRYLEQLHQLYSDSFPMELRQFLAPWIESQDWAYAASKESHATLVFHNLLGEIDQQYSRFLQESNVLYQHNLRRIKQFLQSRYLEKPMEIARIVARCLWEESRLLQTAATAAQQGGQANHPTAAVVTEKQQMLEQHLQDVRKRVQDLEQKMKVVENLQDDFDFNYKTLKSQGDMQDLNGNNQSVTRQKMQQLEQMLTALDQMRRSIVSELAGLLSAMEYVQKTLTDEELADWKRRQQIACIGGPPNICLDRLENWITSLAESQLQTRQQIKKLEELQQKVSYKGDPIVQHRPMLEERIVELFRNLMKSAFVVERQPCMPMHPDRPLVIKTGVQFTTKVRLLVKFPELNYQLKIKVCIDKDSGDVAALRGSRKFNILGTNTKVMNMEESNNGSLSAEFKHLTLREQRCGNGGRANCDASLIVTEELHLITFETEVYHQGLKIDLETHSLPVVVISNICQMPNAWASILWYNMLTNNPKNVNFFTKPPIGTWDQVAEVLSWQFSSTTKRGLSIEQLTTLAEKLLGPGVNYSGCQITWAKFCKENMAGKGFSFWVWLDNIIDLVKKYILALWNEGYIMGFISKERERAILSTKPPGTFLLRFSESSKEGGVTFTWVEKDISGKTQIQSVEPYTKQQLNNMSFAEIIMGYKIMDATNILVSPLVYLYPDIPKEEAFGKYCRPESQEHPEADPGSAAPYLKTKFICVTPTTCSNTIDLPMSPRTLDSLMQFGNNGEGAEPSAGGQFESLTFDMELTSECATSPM

Compound	Activity [1]	pIC50 [2]	pIC50 [3]	Activity [4]	Activity [15]	Activity [16]	Activity [17]	other results
CCCCCCCCC[C@H](O)CCCCCC(=O)O	inactive	4.30	4.26					
CCCCCCCCC[C@@H](O)CCCCCCCC(=O)O				Non-Toxic				Activity [5]: inactive; Activity [6]: Active; Activity [7]: 40%; Activity [8]: 73%
CCCCCCCCC[C@H](O)CCCCCCCC(=O)O				Non-Toxic				Activity [7]: 40%; Activity [8]: 68%
CCCCCCCCCCC[C@H](O)CCCCCC(=O)O	inactive	4.30	4.30	Non-Toxic				pIC50 [9]: 4.33; Activity [10]: inactive; Activity [11]: inactive
CCCCCCCCCCC[C@@H](O)CCCCCC(=O)O	inactive	4.43	4.42	Non-Toxic				pIC50 [9]: 4.57; Activity [12]: Active; Activity [13]: Active; Activity [14]: Active; Activity [5]: inactive; Activity [6]: Active; Activity [10]: inactive; Activity [8]: 95%
CCCCCCCCCCCCCCCC(=O)OC(CCCCCCCCC)CCCCCCCC(=O)O (centres undefined)					inactive	inactive	inactive	
CCCCCCCC/C=C\CCCCCCCC(=O)OC(CCCCCCCCC)CCCCCCCC(=O)O (centres undefined)					inactive	inactive	inactive	
CCCCCCCCCCCCCCCC(=O)OC(CCCCCCCCCCC)CCCCCC(=O)O (centres undefined)					inactive	inactive	inactive	Activity [11]: inactive
CCCCCCCCCCCCCCCC(=O)O					inactive	inactive	inactive	
CCCCCCCCCCCCCCCCCC(=O)O					inactive	inactive	inactive	
CCCCCCCCC[C@@H](O)CCCCCC(=O)O	inactive	4.38	4.31					
